Screens (PubChem BioAssay)
An excerpt weighted towards active compounds, which were near 2.3% of everything screened.
TAAR1 ag: human TAAR1 agonism; CHO RD-HGA16 TAAR1, Fluo-8 calcium fluorescence; vehicle wells 0%, saturating PEA agonist 100%; AID 624467; actives 0.99% (n = 360,000); activation, % at 3 µM;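 active = activation above the mean activation of all test compounds in the run plus 3 SD, cut at about 38% in these data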
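Benchmarks: low control DMSO, high control PEA (EC100); System: CHO RD-HGA16 cells carrying human TAAR1 plus Gα16; Detection: Fluo-8 fluorescence, 5 s baseline then 140 s kinetic read; Schedule: 17-24 h plating, Fluo-8 75 min 37 °C, 30 min RT; Read-out basis: % activation from peak over basal fluorescence ratio, DMSO-to-PEA scaled.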
TAAR1 antag: human TAAR1 antagonism; actives 1.5% (n = 360,000); inhibition, % at 3 µM; CHO RD-HGA16 TAAR1, Fluo-8 calcium fluorescence, antagonist; AID 624466;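 active = inhibition above a per-plate cutoff, the mean inhibition of test compounds on that plate plus 3 SD, cut at about 49% in these data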;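 also: 0% = DMSO plus EC80 beta-PEA response and 100% = DMSO alone without agonist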
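test system = CHO RD-HGA16 cells bearing hTAAR1 | replication = singlicate | controls = DMSO-only wells and EC80 β-PEA-stimulated wells | reagent = EC80 β-phenethylamine stimulus | read-out basis = percent inhibition of PEA-evoked calcium signal, max/basal emission ratio | schedule = seeding 17-24 h prior, 75-min 37 °C, 30-min RT dye loading | signal = kinetic Fluo-8 calcium fluorescence measurement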
V1aR counter: V1a receptor agonism, counter-screen for OXTR agonists; P37288; CHO-V1R cells, Fluo-8 calcium fluorescence, agonist mode; 0% DMSO, 100% 3 nM vasopressin; activation, % at 3 µM; actives 0.25% (n = 320,000);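 active = activation above the mean activation of all tested compounds plus 3 SD, per screening run, cut at about 20% in these data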;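 also: signal is peak over basal fluorescence ratio across a 100 second FLIPR read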
Target sequence (P37288 whole entry, looked up): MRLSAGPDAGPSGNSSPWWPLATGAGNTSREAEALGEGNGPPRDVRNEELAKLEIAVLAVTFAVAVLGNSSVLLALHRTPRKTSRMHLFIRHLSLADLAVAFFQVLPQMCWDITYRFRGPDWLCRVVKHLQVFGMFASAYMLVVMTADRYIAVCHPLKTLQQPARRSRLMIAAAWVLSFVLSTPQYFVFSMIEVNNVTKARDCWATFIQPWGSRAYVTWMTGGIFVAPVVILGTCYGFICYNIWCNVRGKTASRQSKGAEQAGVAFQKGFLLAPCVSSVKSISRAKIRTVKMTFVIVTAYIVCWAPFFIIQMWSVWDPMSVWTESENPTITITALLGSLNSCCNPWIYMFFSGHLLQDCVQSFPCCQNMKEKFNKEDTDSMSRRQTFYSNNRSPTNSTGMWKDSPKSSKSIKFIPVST
OXTR agonist: human OXTR agonism; CHO-OTR cells, Fluo-8 calcium fluorescence; normalized: DMSO 0%, oxytocin 100%; activation, % at 3 µM; P30559; actives 0.32% (n = 320,000);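 active = activation above the mean of all tested compounds plus 3 SD, cutoff set per screening run, cut at about 20% in these data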;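 also: peak over basal fluorescence ratio from a 100 s FLIPR kinetic read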
OXTR potentiate: potentiators of human oxytocin receptor; CHO-OTR cells, Fluo-8 calcium fluorescence, potentiator mode; 0% = oxytocin EC15, 100% = EC100; activation, % at 3 µM; actives 0.061% (n = 320,000);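 active = activation above that plate's cutoff, the mean activation of tested compounds plus 3 SD, cut at about 6.6% in these data, passing the limit was not always enough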;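 also: 100% uses oxytocin at 75 nM as the full agonist control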
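System: human OTR in CHO cells; Also added: sub-maximal oxytocin, roughly EC15; Timing: compound 6 min at room temperature before oxytocin, 100 s read; Technique: Fluo-8 intracellular calcium fluorescence, ex 470-495, em 515-575 nm; Controls: oxytocin EC15 low and EC100 high; Replication: singlicate.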
nonsel antag count: counter-screen for TAAR1 antagonists: nonselective antagonists | inhibition, % at 3 µM | actives 77% (n = 2,400) | counterscreen cell line, calcium fluorescence, antagonist mode | shares compounds with TAAR1 antag | AID 651780; in the data active = inhibition above about 22%;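 also: CHO-Ga16 host cells stimulated with ATP at an EC80 level; 0% = agonist EC80 plus vehicle and 100% = vehicle without agonist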
TAAR1 antag conf: human TAAR1 antagonism, confirmed. shares compounds with TAAR1 antag. TAAR1-expressing cells, fluorescence antagonist read-out. inhibition, % at 3 µM. actives 40% (n = 2,400). AID 651785; in the data active = inhibition above about 49%;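 also: CHO-Ga16 host cells challenged with agonist PEA near its EC80; 0% = agonist at EC80 plus vehicle and 100% = vehicle with no agonist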
Ga16 ag counter: counter-screen for TAAR1 antagonists: nonselective Ga16 agonists; shares compounds with TAAR1 antag; Ga16-expressing cells, calcium fluorescence, agonist counterscreen; activation, % at 3 µM; actives 18% (n = 2,400); AID 651953; in the data active = activation above about 12%;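 also: 0% = vehicle wells and 100% = saturating stimulus response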
TAAR1 ag count: TAAR1 agonism, antagonist counter-screen. actives 2% (n = 2,400). shares compounds with TAAR1 antag. AID 651955. activation, % at 3 µM. hTAAR1 cell line, fluorescence activation, agonist mode; in the data active = activation above about 37%;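 also: CHO cells stably expressing TAAR1 with calcium dye readout; 0% = DMSO vehicle and 100% = full agonist response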
The depositor's hits bear a star; . = no result given.

SMILES	TAAR1 ag	TAAR1 antag	V1aR counter	OXTR agonist	OXTR potentiate	nonsel antag count	TAAR1 antag conf	Ga16 ag counter	TAAR1 ag count
Cc1cc(C)cc(C(=O)NCC(=O)OCC(=O)N(C)C2CCS(=O)(=O)C2)c1 (centres undefined)	2	-7	1	1	6	.	.	.	.
CC(C)Oc1ccccc1/C=N/NC(=O)C1CC1	1	104*	0	-1	-5	6	-7	5	8
C[C@H](CO)N1C[C@H](C)[C@@H](CN(C)S(=O)(=O)c2ccccc2)Oc2c(NC(=O)Nc3ccccc3)cccc2C1=O	9	48	1	-1	3	.	.	.	.
CC(C)(C)N1C(=O)c2ccc(C(=O)O)cc2C1=O	2	-14	1	1	-10	.	.	.	.
COc1ccc(-c2nc3cccc(C)n3c2NCC2CCCO2)cc1O (centres undefined)	15	65*	1	0	-2	27*	48	8	8
O=C(COC(=O)c1c[nH]c2ccccc12)Nc1ccc([N+](=O)[O-])cc1	1	11	3	5	-8	.	.	.	.
CCc1cc2c(COC(=O)c3cccc(NS(C)(=O)=O)c3)cc(=O)oc2cc1O	4	65*	3	2	-12	33*	39	4	2
COc1cc(OC)cc(C(=O)Nc2cccc(-c3ccc(N4CCOCC4)nn3)c2)c1	11	55*	0	-1	-11	35*	39	6	8
O=C(c1cc(=O)[nH]c2ccccc12)N1CCN(S(=O)(=O)c2ccc3ccccc3c2)CC1	19	67*	0	0	7	30*	49	8	6
COc1cc(-c2nc3ccc(C)cn3c2NCc2ccccc2)ccc1SC1CCCCC1	6	54*	0	-1	-5	25*	30	2	0
COc1cccc2cc(-c3cc(=O)oc4ccc(OCC(C)=O)cc34)oc12	3	57*	-2	-3	-5	25*	45	5	5
CCc1cc(Cn2nc(-c3ccccc3)cc2C(=O)NCCOC)on1	13	-3	1	0	-4	.	.	.	.
O=C(N/N=C/c1cccc(OCC(=O)N2CCCC2)c1)C(=O)Nc1ccccc1F	15	-9	6	4	-10	.	.	.	.
O=C(NCCN1CCOCC1)c1ccc(=O)n(Cc2ccc(Cl)cc2)c1	7	105*	0	1	0	12	15	0	-2
O=C(O)c1cccc(NS(=O)(=O)c2ccc(C3CCCCC3)cc2)c1	.	.	2	1	-3	.	.	.	.
CCOC(=O)C1CCCN(C(=O)COc2ccccc2F)C1 (centres undefined)	1	-3	0	0	5	.	.	.	.
COc1ccc2c(c1)[nH]c1c(=O)n(Cc3ccccn3)cnc12	2	5	-1	0	6	.	.	.	.
COCc1[nH]nc2c1C(c1ccc(F)cc1)N(c1ccccc1)C2=O (centres undefined)	0	-16	.	.	.	.	.	.	.
O=C(C(=O)N1CCN(C(=O)c2cc(C(F)(F)F)cc(C(F)(F)F)c2)CC1)c1cccc(C(F)(F)F)c1	-2	-14	.	.	.	.	.	.	.
O=C(c1ccc(N2CCOCC2)c([N+](=O)[O-])c1)N1CCN(Cc2ccccc2)CC1	9	-10	2	1	-11	.	.	.	.
Cc1ccccc1NS(=O)(=O)c1ccc(C(=O)N2CCCCCC2)cc1	21	-4	6	5	-13	.	.	.	.
COc1cc(/C=C/C(=O)CC(=O)/C=C/c2ccc(O)c(OC)c2)ccc1O	36	69*	24*	33*	-22	48*	50*	28*	18
COc1cc(C2NC(=O)NC(C)=C2C(=O)OCC2CCCO2)cc(OC)c1OC (centres undefined)	5	-1	0	-1	-1	.	.	.	.
C#CCOCCOCCOCCNc1nc(N2CCN(C(=O)CCCCCCCCCCNC(=O)[C@H]([C@@H](C)CC)n3cc(CCCCN=C(N)N)nn3)CC2)nc(N2CCN(C(=O)CCCCCCCCCCNC(=O)[C@H](CO)n3cc(CCCCCN)nn3)CC2)n1	.	.	6	-1	-19	.	.	.	.
CC(C)COc1cccc(C(=O)N(CC(=O)Nc2ccccc2C(F)(F)F)Cc2ccco2)c1	9	61*	0	0	-9	18	41	6	9
SMILES	TAAR1 ag	TAAR1 antag	V1aR counter	OXTR agonist	OXTR potentiate	nonsel antag count	TAAR1 antag conf	Ga16 ag counter	TAAR1 ag count
O=C(COc1ccc(Cl)cc1)Nc1ccc(N2CCN(C(=O)c3ccco3)CC2)cc1	23	80*	12	16	-10	42*	46	12*	28
CCCNC(=O)c1ccccc1NC(=O)c1ccc2c(c1)NC(=O)C(C)S2 (centres undefined)	9	59*	4	-1	-8	27*	49*	7	14
NC(=O)c1nsc(C(=O)N(Cc2cccnc2)C(C(=O)NCc2ccccc2)c2ccc(O)cc2)c1N (centres undefined)	2	-11	0	-1	-6	.	.	.	.
Cc1ccc(/C=N/NC(=O)CSc2nnc(-c3ccc(Cl)cc3)n2-c2ccccc2)o1	12	58*	0	-2	-7	26*	45	7	5
CN(CC(=O)Nc1cccc(F)c1)C(=O)c1cn(-c2ccccc2)nc1-c1cccs1	8	65*	3	3	-16	32*	40	7	6
O=C(Cn1nnc(-c2cc(C(F)(F)F)cc(C(F)(F)F)c2)n1)NNC(=S)Nc1ccc(Cl)cc1	1	-15	-1	0	-11	.	.	.	.
CCOC(=O)C(Cc1ccc(NC(C)=O)cc1)N1C(=O)c2ccccc2C1=O (centres undefined)	14	58*	8	4	-14	24*	46	9	8
Cc1c(-c2ccccc2)nc2ccccc2c1C(=O)OCC(=O)Nc1ncc(C(F)(F)F)cc1Cl	5	53*	1	-1	-1	14	28	5	10
Cc1cc(/C=N\NC(=O)c2cccs2)c(C)n1-c1ccc2ncccc2c1	10	103*	6	7	-15	34*	98*	12*	12
CC1CCCCN1CCCNc1ccc(C(CC(N)=O)NC(=O)Cc2ccc(Br)cc2)cc1[N+](=O)[O-] (centres undefined)	17	2	0	0	-7	.	.	.	.
CSc1nc2c(=O)[nH]cnc2s1	1	-8	.	.	.	.	.	.	.
Cc1cccc(C(=O)NNC(=O)c2ccc(-c3ccccc3)cc2)c1	3	3	1	0	-3	.	.	.	.
NS(=O)(=O)c1ccc(CNC(=O)c2cc(-c3cccs3)nc3ccccc23)cc1	15	69*	0	1	-3	36*	51*	9	12
